These results are taken from ChEMBL document CHEMBL1140328, “Synthesis and mechanism of action studies of a series of norindenoisoquinoline topoisomerase I poisons reveal an inhibitor with a flipped orientation in the ternary DNA-enzyme-inhibitor complex as determined by X-ray crystallographic analysis” (2005).

Molecules are shown by their SMILES. Some results are limits rather than exact numbers.

A short description of assay [1]: Concentration required to inhibit the growth of human Lung HOP-62 cells. Format: functional. Summed up: (§1)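 NCI screen of about 55 human cancer cell lines; GI50 per cell line over a test range of 10⁻⁸ to 10⁻⁴ M. Mean graph midpoint is the average GI50 across all lines tested, with values outside the range set to 10⁻⁸ or 10⁻⁴ M.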
The target of assay [2] is T1, DNA topoisomerase 1 (Homo sapiens) (UniProt P11387).
T1 sequence (whole entry): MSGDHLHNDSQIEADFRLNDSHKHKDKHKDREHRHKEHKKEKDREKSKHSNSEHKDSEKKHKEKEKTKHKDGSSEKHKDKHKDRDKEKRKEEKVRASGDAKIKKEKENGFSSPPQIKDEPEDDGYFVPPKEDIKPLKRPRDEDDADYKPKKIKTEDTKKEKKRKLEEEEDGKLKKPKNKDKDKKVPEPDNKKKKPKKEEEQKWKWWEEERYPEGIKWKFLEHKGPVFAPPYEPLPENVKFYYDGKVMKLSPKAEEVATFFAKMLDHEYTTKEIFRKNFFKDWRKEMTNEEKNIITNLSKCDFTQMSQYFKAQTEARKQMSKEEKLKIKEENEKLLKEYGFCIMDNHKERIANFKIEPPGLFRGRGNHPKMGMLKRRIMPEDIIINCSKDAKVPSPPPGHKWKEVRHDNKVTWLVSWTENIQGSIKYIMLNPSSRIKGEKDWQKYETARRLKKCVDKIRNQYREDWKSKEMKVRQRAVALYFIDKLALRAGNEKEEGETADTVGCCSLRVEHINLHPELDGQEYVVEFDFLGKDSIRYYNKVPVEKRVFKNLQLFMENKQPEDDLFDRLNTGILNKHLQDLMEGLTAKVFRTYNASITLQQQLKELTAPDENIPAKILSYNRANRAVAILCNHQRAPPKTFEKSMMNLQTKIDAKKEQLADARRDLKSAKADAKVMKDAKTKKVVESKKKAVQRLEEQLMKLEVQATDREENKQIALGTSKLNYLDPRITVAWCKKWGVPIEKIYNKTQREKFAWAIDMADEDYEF
In words: Topoisomerase-I mediated DNA Cleavage activity at 30 degree C for 30 min relative to NSC 314622; Range = 25-75%.

The nature of assay [3]: Concentration required to inhibit the growth of human Breast MDA-MB-435 cells. The class given is functional. The procedure, abridged: as §1
The nature of assay [4]: Concentration required to inhibit the growth of human Ovarian OVCAR cells. Format: functional. Summed up: as §1
Assay [5] can be described thus: Concentration required to inhibit the growth of human Prostate DU-145 cells. Format: functional. Summed up: as §1
A short description of assay [6]: Concentration required to inhibit the growth of human Melanoma UACC-62 cells. Format: functional. Summed up:
as §1

Assay [7] is described as follows: Concentration required to inhibit the growth of human Colon […] cells. The class given is functional. Summed up:
as §1

A short description of assay [8]: Concentration required to inhibit the growth of human Renal SN12C cells. The class given is functional. The procedure, abridged: as §1
Assay [9] is described as follows: Concentration required to inhibit the growth of human CNSSF-539 cells. The class given is functional. Summed up:
as §1

A short description of assay [10]: Concentration required to inhibit the growth of human prostate DU-145 cells. Format: functional. Summed up:
as §1

Assay [11] can be described thus: Concentration required to inhibit the growth of human ProstateDU-145 cells. The following applies: DU-145. The class given is functional. The procedure, abridged: as §1
In assay [12] the target is T1, DNA topoisomerase 1 (Homo sapiens). Kind of assay: Topoisomerase-I mediated DNA Cleavage activity at 30 degree C for 30 min relative to NSC 314622; Range = 75-175%.
A short description of assay [13]: Concentration required to inhibit the growth of human OvarianOVCAR cells. The class given is functional. The procedure, abridged: as §1
Assay [14] can be described thus: Concentration required to inhibit the growth of human ColonHCT-11 cells. The class given is functional. The procedure, abridged: (§2)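 Assayed in the National Cancer Institute screen, a panel of approximately 55 human cancer cell lines. Compounds were tested over a concentration range of 10⁻⁸ to 10⁻⁴ molar, and growth inhibition was expressed as GI₅₀ for each cell line.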

Assay [15] can be described thus: Concentration required to inhibit the growth of human LungHOP-62 cells. Format: functional. Summed up:
as §2

A word on the GI50: it is the concentration that inhibits growth by half. Turning to `COc1cc2c3c(n(C)c(=O)c2cc1OC)-c1cc2c(cc1C3=O)OCO2`, the GI50 stood at 1.3 µM in assay [1]; 96 µM in [3]; 73 µM in [4]; 37 µM in [5]; 4.2 µM in [6]; 35 µM in assay [7]. The same molecule registered a GI50 in assay [8] of 68 µM. The molecule further yielded a Cleavage in assay [2] of 75%.
Take `COc1ccc(OC)c2c3c(ncc12)-c1cc2c(cc1C3)OCO2`: the GI50 in [1] is under 0.01 µM; in [3], over 100 µM; in [4] it was 26.9 µM; in assay [5], 48.4 µM; in assay [6] it was over 100 µM; in [7] it was 0.249 µM. Further, the concentration for 50% growth inhibition (GI50) in assay [8] is over 100 µM. Also, the Cleavage in assay [2] is 75%.
For the molecule `COc1cc2c(cc1OC)-c1ncc3cc(OC)c(OC)c(OC)c3c1C2`, the GI50 in assay [1] was 34.8 µM; in [3] it was 16.2 µM; in assay [4] it was 15.9 µM; in [5], 21.7 µM; in [6], 7.42 µM; in [9] it was 14 µM. The GI50 in assay [7] was found to be 31.8 µM; in assay [8] it was 14.4 µM.
Consider `COc1cc2c(cc1OC)-c1ncc3c(OC)ccc(OC)c3c1C2`, for which the GI50 in [1] was 21.4 µM; in assay [3] it was 23.4 µM; in assay [4], 15.4 µM; in assay [5], 28.1 µM; in [6], 18 µM; in [9], 14 µM. Moreover, the GI50 in [7] was 17.8 µM; in assay [8] it was 14.8 µM.
In the case of `COc1cc2c(c(OC)c1OC)-c1ncc3c(OC)c(OC)c(OC)cc3c1C2`, the GI50 in assay [1] was 28.5 µM; in [3], 23 µM; in [4] it was 21.5 µM; in [5] it was 29.6 µM; in [6], 21.1 µM; in [7], 27.8 µM. Further, it took 20.3 µM to inhibit growth in assay [8] by half (GI50). Also, the Cleavage in assay [2] was 75%.
On to `COc1cc2c(cc1OC)-c1ncc3c(OC)c(OC)c(OC)cc3c1C2`, for which the concentration for 50% growth inhibition (GI50) in assay [1] was determined as 16 µM; in assay [4], 0.529 µM; in assay [6] it was 3.84 µM; in assay [7], 8.81 µM. In addition, the Cleavage in assay [2] amounted to 75%.
Turning to `COc1cc2c3c(ncc2c(OC)c1OC)-c1cc2c(cc1C3)OCO2`, the GI50 is 26.9 µM in assay [10], over 100 µM in assay [3] and 22.1 µM in assay [7]. Moreover, in assay [2], the Cleavage is 75%.
Take `COc1cc2cnc3c(c2c(OC)c1OC)Cc1cc2c(cc1-3)OCO2`: the concentration for 50% growth inhibition (GI50) is 0.234 µM in [1]; 0.178 µM in assay [3]; 0.403 µM in assay [4]; 0.439 µM in assay [6]; 0.869 µM in assay [9]; over 100 µM in assay [11]. For the same molecule, the GI50 in [7] was determined as 0.0694 µM; in [8] it was 0.602 µM. In addition, the Cleavage in assay [2] was 75%.
For the molecule `COc1cc2cnc3c(c2cc1OC)Cc1cc2c(cc1-3)OCO2`, the GI50 was 0.0721 µM in assay [1]; under 0.01 µM in [3]; 0.0281 µM in [5]; under 0.01 µM in [6]; under 0.01 µM in assay [9]; over 100 µM in assay [7]. The same molecule registered a GI50 in [8] of over 100 µM. The Cleavage in [12] was 175%.
In assay [12], `COc1cc2c(cc1OC)-c1ncc3cc4c(cc3c1C2)OCO4` showed a Cleavage of 175%. The GI50 is 63.4 µM in [3]; 61.2 µM in assay [4]; 25.3 µM in assay [5]; over 100 µM in assay [6]; 23.4 µM in [9]; 11.1 µM in assay [7]. In assay [8], the GI50 is over 100 µM.
In the case of `c1c2c(cc3c1OCO3)-c1ncc3cc4c(cc3c1C2)OCO4`, the 50% growth inhibitory concentration (GI50) in assay [1] is 0.227 µM; in assay [3] it was under 0.01 µM; in [4], 0.0232 µM; in [6], 0.19 µM; in assay [9] it was 0.598 µM; in [7], 0.283 µM. Also, in assay [8], the GI50 stood at 0.0414 µM. For the same molecule, the Cleavage in assay [2] is 75%.
`COc1cc2c(c(OC)c1OC)-c1ncc3cc4c(cc3c1C2)OCO4`: the GI50 is 21.7 µM in [1]; 13.2 µM in assay [3]; 15.5 µM in assay [4]; 23.2 µM in assay [5]; 19.3 µM in [6]; 18.8 µM in [7]. In assay [8], this molecule registered a GI50 of 13.4 µM.
With `COc1cc2c(c(OC)c1OC)-c1ncc3cc(OC)c(OC)c(OC)c3c1C2`, the GI50 turned out to be 35.4 µM in assay [1]; 20.8 µM in assay [3]; 19.1 µM in assay [13]; 26.6 µM in [5]; 17.4 µM in assay [6]; 33.5 µM in [7]. The same molecule yielded a GI50 in [8] of 17.6 µM.
`COc1cc2c(cc1OC)-c1ncc3cc(OC)c(OC)cc3c1C2` showed a Cleavage in assay [2] of 75%. The GI50 in assay [3], in assay [4], in assay [5], in [6], in [9] and in assay [7] was over 50 µM each time. The GI50 in [8] is over 50 µM.
Regarding `CC[C@@]1(O)C(=O)OCc2c1cc1n(c2=O)Cc2cc3ccccc3nc2-1` [CAMPTOTHECIN], the GI50 in assay [14] worked out at 0.03 µM; in [13], 0.22 µM; in assay [15], 0.01 µM; in assay [9], 0.01 µM.
